# Active and inactive are the calls of the source. No cut-off for these calls is given here.
# Columns and labels:
# Gamma-secretase [1] = experiment: Modulation of gamma-secretase (unknown origin) assessed as reduction of amyloid beta 42 level; type: protein-complex assay, Homo sapiens
# Cytochrome P450 2C9 = Cytochrome P450 2C9 (Homo sapiens, UniProt P11712); experiment: Inhibition of CYP2C9 (unknown origin)
# [2] = Drug metabolism in mouse liver microsomes at 1 uM after 15 mins; type: ADME, Microsome; settings: read-out: Drug metabolism
# In short: (§1)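 Compound at 1 μM was incubated with human or mouse liver microsomes for 15 min. The value is the % of compound metabolized.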
# Cytochrome P450 1A2 = molecular target: T1, Cytochrome P450 1A2 (Homo sapiens, UniProt P05177); experiment: Inhibition of CYP1A2 (unknown origin)
# T1 sequence (P05177 whole entry): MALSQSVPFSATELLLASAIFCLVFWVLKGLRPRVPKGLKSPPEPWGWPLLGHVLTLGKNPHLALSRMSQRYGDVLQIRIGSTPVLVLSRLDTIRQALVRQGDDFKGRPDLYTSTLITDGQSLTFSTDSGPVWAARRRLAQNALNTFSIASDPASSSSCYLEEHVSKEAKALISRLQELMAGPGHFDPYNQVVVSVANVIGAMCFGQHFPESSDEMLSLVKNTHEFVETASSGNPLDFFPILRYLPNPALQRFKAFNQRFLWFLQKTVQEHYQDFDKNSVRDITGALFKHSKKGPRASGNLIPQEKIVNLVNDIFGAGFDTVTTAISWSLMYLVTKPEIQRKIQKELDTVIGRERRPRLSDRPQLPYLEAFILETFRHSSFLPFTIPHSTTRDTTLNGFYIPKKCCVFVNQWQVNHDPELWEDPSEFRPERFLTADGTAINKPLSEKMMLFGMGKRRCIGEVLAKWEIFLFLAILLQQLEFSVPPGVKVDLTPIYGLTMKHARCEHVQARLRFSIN
# Cytochrome P450 2C19 = Cytochrome P450 2C19 (Homo sapiens, UniProt P33261); experiment: Inhibition of CYP2C19 (unknown origin)
# Cytochrome P450 2C19, sequence (P33261 whole entry): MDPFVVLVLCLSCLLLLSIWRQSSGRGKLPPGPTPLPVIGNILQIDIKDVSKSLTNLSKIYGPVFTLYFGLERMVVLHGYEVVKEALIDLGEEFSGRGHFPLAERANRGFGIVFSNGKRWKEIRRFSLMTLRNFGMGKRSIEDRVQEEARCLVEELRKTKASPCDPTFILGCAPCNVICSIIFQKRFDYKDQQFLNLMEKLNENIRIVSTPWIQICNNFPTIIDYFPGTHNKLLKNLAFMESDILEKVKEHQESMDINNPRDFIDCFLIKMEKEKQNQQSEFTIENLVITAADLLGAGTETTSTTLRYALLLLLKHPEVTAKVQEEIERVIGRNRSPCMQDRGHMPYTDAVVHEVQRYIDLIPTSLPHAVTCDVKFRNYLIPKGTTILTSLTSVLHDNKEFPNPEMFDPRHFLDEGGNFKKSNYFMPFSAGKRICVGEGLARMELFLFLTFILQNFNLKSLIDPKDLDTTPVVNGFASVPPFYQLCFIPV
# [3] = Drug level in mouse brain at 30 mg/kg, po after 4 hrs; type: ADME, organism-based; parameters: dose 30 mg/kg, route oral; settings: read-out: Drug uptake
# In short: (§2)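 Mice received 30 mg/kg orally. Plasma and brain were sampled at 4 h and analysed for compound by a qualified research LC-MS/MS method. The brain/plasma ratio was calculated from the two concentrations.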
# Mus musculus [4] = experiment: Antialzheimer activity in mouse assessed as reduction of amyloid beta-42 level at 30 mg/kg, po after 4 hrs by ELISA; type: functional
# In short: (§3)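 Mice dosed orally at 30 mg/kg, n = 6. Brain Aβ peptides were measured by ELISA 4 h after dosing. Values are given as % change versus untreated animals.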
# Mus musculus [5] = experiment: Antialzheimer activity in mouse assessed as reduction of total amyloid beta level at 30 mg/kg, po after 4 hrs by ELISA; type: functional; in short: as §3
# [6] = Fraction unbound in rat brain; type: ADME, tissue-based
# In short: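 Unbound fraction in rat brain tissue, expressed as %.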
# [7] = Fraction unbound in human plasma; type: ADME, cell-free
# In short: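 Unbound fraction in human plasma, determined as binding to human plasma proteins.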
# Mus musculus [8] = experiment: Effect in mouse assessed as increase of amyloid beta 38 level at 30 mg/kg, po after 4 hrs by ELISA
# hERG (KCNH2) = hERG (KCNH2) (Homo sapiens, UniProt Q12809); experiment: Inhibition of human ERG at 3 uM by Patch-Xpress assay
# hERG (KCNH2), sequence (Q12809 whole entry): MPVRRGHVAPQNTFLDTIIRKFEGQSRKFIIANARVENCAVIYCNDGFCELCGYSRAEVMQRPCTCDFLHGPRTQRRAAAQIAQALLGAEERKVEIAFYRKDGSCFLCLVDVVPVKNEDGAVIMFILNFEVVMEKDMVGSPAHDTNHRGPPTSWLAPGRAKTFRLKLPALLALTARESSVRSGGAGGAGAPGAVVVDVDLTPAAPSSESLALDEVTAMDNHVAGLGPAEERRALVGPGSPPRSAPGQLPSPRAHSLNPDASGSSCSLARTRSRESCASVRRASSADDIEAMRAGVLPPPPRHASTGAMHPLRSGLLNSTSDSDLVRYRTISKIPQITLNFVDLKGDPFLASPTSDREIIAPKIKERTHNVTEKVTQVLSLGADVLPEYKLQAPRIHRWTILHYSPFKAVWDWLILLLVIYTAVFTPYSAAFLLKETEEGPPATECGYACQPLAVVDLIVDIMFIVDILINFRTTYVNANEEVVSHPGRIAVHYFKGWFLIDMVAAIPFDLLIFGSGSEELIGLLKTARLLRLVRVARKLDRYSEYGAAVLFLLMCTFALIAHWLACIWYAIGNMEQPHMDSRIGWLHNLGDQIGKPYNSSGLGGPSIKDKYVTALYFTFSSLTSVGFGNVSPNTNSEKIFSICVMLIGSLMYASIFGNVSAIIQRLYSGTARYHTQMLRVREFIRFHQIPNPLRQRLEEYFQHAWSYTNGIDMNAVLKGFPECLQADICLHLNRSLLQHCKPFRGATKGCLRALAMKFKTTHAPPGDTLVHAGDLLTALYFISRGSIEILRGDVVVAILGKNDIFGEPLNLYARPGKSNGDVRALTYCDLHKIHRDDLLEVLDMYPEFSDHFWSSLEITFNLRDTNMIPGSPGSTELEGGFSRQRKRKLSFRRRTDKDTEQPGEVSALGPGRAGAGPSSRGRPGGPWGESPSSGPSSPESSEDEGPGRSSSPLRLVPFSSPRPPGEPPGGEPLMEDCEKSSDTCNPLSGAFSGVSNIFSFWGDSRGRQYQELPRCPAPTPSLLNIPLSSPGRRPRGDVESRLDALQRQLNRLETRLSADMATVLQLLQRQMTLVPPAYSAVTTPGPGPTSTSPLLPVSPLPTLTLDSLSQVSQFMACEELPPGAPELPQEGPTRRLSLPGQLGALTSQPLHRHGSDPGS
# Cytochrome P450 2D6 = Cytochrome P450 2D6 (Homo sapiens, UniProt P10635); experiment: Inhibition of CYP2D6 (unknown origin)
# Cytochrome P450 2D6, sequence (P10635 whole entry): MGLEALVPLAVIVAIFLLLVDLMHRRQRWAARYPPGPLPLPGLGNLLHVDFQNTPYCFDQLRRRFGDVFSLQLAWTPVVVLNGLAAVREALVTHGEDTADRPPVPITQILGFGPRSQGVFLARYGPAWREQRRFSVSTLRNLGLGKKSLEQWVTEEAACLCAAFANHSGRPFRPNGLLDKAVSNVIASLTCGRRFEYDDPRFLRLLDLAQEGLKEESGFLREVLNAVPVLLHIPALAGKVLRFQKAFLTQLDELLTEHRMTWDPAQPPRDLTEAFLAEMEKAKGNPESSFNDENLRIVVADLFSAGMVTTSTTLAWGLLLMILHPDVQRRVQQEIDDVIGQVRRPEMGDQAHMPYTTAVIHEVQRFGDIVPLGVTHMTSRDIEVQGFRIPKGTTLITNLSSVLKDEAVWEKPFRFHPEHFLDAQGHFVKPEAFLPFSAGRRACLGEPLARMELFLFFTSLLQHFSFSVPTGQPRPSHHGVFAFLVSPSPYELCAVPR
# [9] = Plasma concentration in mouse at 30 mg/kg, po after 4 hrs; type: ADME, organism-based; parameters: dose 30 mg/kg, route oral; in short: as §2
# Cytochrome P450 3A4 = Cytochrome P450 3A4 (Homo sapiens, UniProt P08684); experiment: Inhibition of CYP3A4 (unknown origin)
# Cytochrome P450 3A4, sequence (P08684 whole entry): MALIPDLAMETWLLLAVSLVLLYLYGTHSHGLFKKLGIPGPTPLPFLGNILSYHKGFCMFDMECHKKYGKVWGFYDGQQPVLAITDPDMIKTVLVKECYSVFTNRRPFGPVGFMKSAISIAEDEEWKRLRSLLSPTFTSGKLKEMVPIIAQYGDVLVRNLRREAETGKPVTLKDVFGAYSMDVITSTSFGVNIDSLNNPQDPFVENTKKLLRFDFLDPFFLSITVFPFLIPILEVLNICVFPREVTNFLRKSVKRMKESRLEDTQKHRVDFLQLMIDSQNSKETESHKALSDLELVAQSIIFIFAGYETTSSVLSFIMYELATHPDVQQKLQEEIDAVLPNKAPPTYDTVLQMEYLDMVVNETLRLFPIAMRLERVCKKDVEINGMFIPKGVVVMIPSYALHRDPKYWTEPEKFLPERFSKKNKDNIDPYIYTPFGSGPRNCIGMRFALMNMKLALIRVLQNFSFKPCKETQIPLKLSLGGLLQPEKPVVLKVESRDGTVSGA
# [10] = Ratio of drug level in brain to plasma in mouse at 30 mg/kg, po after 4 hrs; type: ADME, organism-based; parameters: dose 30 mg/kg, route oral; settings: read-out: BPR; in short: as §2
# [11] = Drug metabolism in human liver microsomes at 1 uM after 15 mins; type: ADME, Microsome; settings: read-out: Drug metabolism; in short: as §1
# [12] = molecular target: Voltage-gated inwardly rectifying potassium channel KCNH2 (Homo sapiens, UniProt Q12809); experiment: Binding affinity to human ERG
# Voltage-gated inwardly rectifying potassium channel KCNH2, sequence (Q12809 whole entry): as the sequence (Q12809 whole entry) above
# Gamma-secretase [13] = experiment: Modulation of gamma-secretase (unknown origin); type: protein-complex assay, Homo sapiens
# Canis familiaris [14] = experiment: Antialzheimer activity in dog assessed as increase of amyloid beta 38 level in cerebrospinal fluid at 20 mg/kg, po after 8 hrs by ELISA; type: functional, Canis lupus familiaris
# In short: (§4)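 Dogs received 20 mg/kg orally. CSF Aβ42 and Aβ38 were measured 8 h after dosing and expressed as % change.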
# Canis familiaris [15] = experiment: Hepatotoxicity in dog assessed as effect on bilirubin and alanine transaminase level at 20 mg/kg, po; type: toxicity, organism-based, Canis lupus familiaris; parameters: dose 20 mg/kg, route oral; settings: in vivo
# Canis familiaris [16] = experiment: Antialzheimer activity in dog assessed as reduction of amyloid beta 42 level in cerebrospinal fluid at 20 mg/kg, po after 8 hrs by ELISA; type: functional; settings: Canis lupus familiaris; in short: as §4
# [17] = Plasma concentration in dog at 20 mg/kg, po after 8 hrs; type: ADME, organism-based, Canis lupus familiaris; parameters: dose 20 mg/kg, route oral
# In short: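 Dogs received 20 mg/kg orally. Plasma compound concentration was measured at 8 h and reported in ng/mL and μM.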
# Cytochrome P450 2C9, sequence (P11712 whole entry): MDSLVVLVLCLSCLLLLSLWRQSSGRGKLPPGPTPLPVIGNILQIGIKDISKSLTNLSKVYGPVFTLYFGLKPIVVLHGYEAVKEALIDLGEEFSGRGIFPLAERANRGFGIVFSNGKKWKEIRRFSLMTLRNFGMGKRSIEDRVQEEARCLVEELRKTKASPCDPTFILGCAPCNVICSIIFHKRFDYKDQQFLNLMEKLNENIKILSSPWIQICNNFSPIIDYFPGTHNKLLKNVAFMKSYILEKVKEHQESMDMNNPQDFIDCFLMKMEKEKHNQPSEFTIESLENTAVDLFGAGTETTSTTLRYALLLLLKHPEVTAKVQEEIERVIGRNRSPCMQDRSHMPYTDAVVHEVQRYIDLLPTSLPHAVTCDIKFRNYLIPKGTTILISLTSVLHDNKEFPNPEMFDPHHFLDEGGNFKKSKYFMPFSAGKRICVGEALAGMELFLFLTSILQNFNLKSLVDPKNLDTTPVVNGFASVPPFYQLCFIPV
smiles,measurement,setting,value
COc1cc(-c2nc3n(n2)CCCC3c2ccc(F)cc2)ccc1-n1cnc(C)c1 (racemic),IC50,Gamma-secretase [1],0.22 µM
COc1cc(-c2nc3n(n2)CCC[C@H]3c2ccc(F)cc2C)ccc1-n1cnc(C)c1,IC50,Gamma-secretase [1],0.04 µM
same,IC50,Cytochrome P450 2C9,5.66 µM
same,"metabolised at […], 1 µM",[2],9%
same,IC50,Cytochrome P450 1A2,> 10 µM
same,IC50,Cytochrome P450 2C19,9.24 µM
same,concentration at 4 h,[3],4.8 µM
same,inhibition in vivo at 30 mg/kg,Mus musculus [4],49%
same,inhibition,Mus musculus [5],inactive
same,fraction unbound,[6],0.0092
same,fraction unbound,[7],0.027
same,Increase % at 30 mg/kg,Mus musculus [8],59%
same,inhibition at 3 µM,hERG (KCNH2),28%
same,IC50,Cytochrome P450 2D6,> 10 µM
same,concentration at 4 h,[9],9.8 µM
same,IC50,Cytochrome P450 3A4,6.94 µM
same,Kp at 4 h,[10],0.5
same,"metabolised at […], 1 µM",[11],41%
same,IC50,[12],7.9 µM
COc1cc(-c2nc(Cc3ccc(F)cc3)n(C)n2)ccc1-n1cnc(C)c1,IC50,Gamma-secretase [1],0.85 µM
COc1cc(-c2nc3n(n2)CCC[C@@H]3c2ccc(F)cc2C)ccc1-n1cnc(C)c1,IC50,Gamma-secretase [1],0.447 µM
same,IC50,[12],0.794 µM
COc1cc(C(=O)N[C@@H](C)c2ccc(F)cc2)ccc1-n1cnc(C)c1,IC50,Gamma-secretase [1],2.6 µM
COc1cc(-c2nc(-c3ccc(F)cc3)n(C)n2)ccc1-n1cnc(C)c1,IC50,Gamma-secretase [1],0.62 µM
COc1cc(C(=O)NCc2cccc(-c3ccccc3)c2)ccc1-n1cnc(C)c1,concentration at 4 h,[3],2.7 µM
same,inhibition in vivo at 30 mg/kg,Mus musculus [4],12%
same,inhibition in vivo at 30 mg/kg,Mus musculus [5],3%
same,concentration at 4 h,[9],11.9 µM
same,IC50,Gamma-secretase [13],0.158 µM
same,Kp at 4 h,[10],0.22
COc1cc(-c2nnc(-c3ccc(F)cc3)[nH]2)ccc1-n1cnc(C)c1,IC50,Gamma-secretase [1],1.29 µM
COc1cc(-c2nc(-c3ccc(F)cc3)nn2C)ccc1-n1cnc(C)c1,IC50,Gamma-secretase [1],5.75 µM
COc1nc(-c2nc3n(n2)CCC[C@H]3c2ccccc2C(F)(F)F)ccc1-n1cnc(C)c1,Activity,Canis familiaris [14],28%
same,IC50,Gamma-secretase [1],0.028 µM
same,IC50,Cytochrome P450 2C9,8.51 µM
same,"metabolised at […], 1 µM",[2],6%
same,IC50,Cytochrome P450 2C19,> 10 µM
same,Activity,Canis familiaris [15],Non-toxic
same,concentration at 4 h,[3],2.8 µM
same,inhibition in vivo at 30 mg/kg,Mus musculus [4],62%
same,inhibition in vivo at 20 mg/kg,Canis familiaris [16],50%
same,fraction unbound,[6],0.022
same,fraction unbound,[7],0.085
same,Increase % at 30 mg/kg,Mus musculus [8],66%
same,IC50,Cytochrome P450 2D6,> 10 µM
same,concentration at 4 h,[9],12.3 µM
same,IC50,Cytochrome P450 3A4,> 10 µM
same,Kp at 4 h,[10],0.23
same,"metabolised at […], 1 µM",[11],10%
same,concentration at 8 h,[17],19 µM
COc1cc(-c2nc3n(n2)CCO[C@H]3c2ccccc2C(F)(F)F)ccc1-n1cnc(C)c1,IC50,Gamma-secretase [1],0.071 µM
same,IC50,Cytochrome P450 2C9,8.43 µM
same,"metabolised at […], 1 µM",[2],6%
same,IC50,Cytochrome P450 1A2,> 10 µM
same,IC50,Cytochrome P450 2C19,1.52 µM
same,concentration at 4 h,[3],3.36 µM
same,inhibition in vivo at 30 mg/kg,Mus musculus [4],22%
same,Increase % at 30 mg/kg,Mus musculus [8],17%
same,inhibition at 3 µM,hERG (KCNH2),12%
same,IC50,Cytochrome P450 2D6,> 10 µM
same,concentration at 4 h,[9],3.6 µM
same,IC50,Cytochrome P450 3A4,1.1 µM
same,Kp at 4 h,[10],0.93
same,"metabolised at […], 1 µM",[11],5%
same,IC50,[12],> 10 µM
COc1cc(-c2nc3n(n2)CCC[C@H]3c2ccccc2C(F)(F)F)ccc1-n1cnc(C)c1,IC50,Gamma-secretase [1],0.024 µM
same,"metabolised at […], 1 µM",[2],7%
same,concentration at 4 h,[3],12.7 µM
same,inhibition in vivo at 30 mg/kg,Mus musculus [4],46%
same,Increase % at 30 mg/kg,Mus musculus [8],44%
same,inhibition at 3 µM,hERG (KCNH2),11%
same,concentration at 4 h,[9],9.7 µM
same,Kp at 4 h,[10],1.29
same,"metabolised at […], 1 µM",[11],13%
same,IC50,[12],> 10 µM
COc1cc(-c2nc(C)n(-c3ccc(F)cc3)n2)ccc1-n1cnc(C)c1,IC50,Gamma-secretase [1],0.77 µM
COc1cc(-c2nc3n(n2)CCCC3c2ccc(F)cc2C)ccc1-n1cnc(C)c1 (racemic),IC50,Gamma-secretase [1],0.093 µM

# Source: ChEMBL document CHEMBL2413065, “Design and synthesis of bicyclic heterocycles as potent γ-secretase modulators” (Bioorg Med Chem Lett, 2013)
